This note sets out measurements from ChEMBL document CHEMBL1938298, “Synthesis and characterization of [¹²⁵I]2-iodo N-[(S)-{(S)-1-methylpiperidin-2-yl}(phenyl)methyl]3-trifluoromethyl-benzamide as novel imaging probe for glycine transporter 1” (Bioorg Med Chem, 2011).

Data set [1] deals with T1, Sodium- and chloride-dependent glycine transporter 1 (Rattus norvegicus) (UniProt P28572).
T1 sequence (whole entry): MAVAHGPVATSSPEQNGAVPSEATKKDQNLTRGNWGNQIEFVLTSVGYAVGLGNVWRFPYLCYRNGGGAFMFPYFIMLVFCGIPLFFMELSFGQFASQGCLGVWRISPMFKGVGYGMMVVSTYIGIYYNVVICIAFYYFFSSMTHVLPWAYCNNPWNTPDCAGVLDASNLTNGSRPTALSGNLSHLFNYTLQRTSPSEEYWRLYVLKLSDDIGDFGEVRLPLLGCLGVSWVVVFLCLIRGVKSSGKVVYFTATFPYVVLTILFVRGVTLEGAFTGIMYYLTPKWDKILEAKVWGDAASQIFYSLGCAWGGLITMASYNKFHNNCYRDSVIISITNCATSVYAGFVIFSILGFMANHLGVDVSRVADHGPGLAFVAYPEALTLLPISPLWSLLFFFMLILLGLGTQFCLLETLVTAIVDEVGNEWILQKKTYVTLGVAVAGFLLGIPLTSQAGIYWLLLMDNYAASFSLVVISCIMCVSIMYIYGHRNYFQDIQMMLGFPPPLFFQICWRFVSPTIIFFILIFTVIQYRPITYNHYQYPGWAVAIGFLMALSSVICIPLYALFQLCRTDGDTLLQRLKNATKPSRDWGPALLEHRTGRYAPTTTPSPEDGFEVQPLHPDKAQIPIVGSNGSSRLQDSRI
Put plainly: Binding affinity to GlyT1 in rat brain cerebellum at 0.03 to 0.04 nM preincubated for 20 mins in binding buffer before compound addition measured after 30 mins by autoradiography in presence of 0.01 mM GlyT1 inhibitor ALX5407 relative to control. The class given is tissue-based. The following applies: tested as the 125I-labelled form. An outline of the steps:
(§1)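 Rat brain sagittal sections (20 µm) preincubated 20 min at 25 °C in Tris-HCl buffer pH 7.5 (NaCl, KCl, MgCl2, CaCl2), then 30 min at 25 °C with [125I] tracer (100 kBq, 0.03–0.04 nM) plus competitor (10 µM; glycine 1 or 10 mM). Cold washes, imaging plate 3 days, ROI PSL minus background per mm². % control from ≥triplicate slices, three rats.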

Data set [2] concerns Mus musculus. Put plainly: In vivo binding affinity to GlyT1 in ddY mouse brain hippocampus at 33.3 kBq, iv after 60 mins in presence of SSR504734 2 mg/kg, iv administered 15 mins prior to compound administration relative to control. The data set is classed as functional, organism-based. The conditions noted are these: tested as the 125I-labelled form. Set-up: dose 2 mg/kg. An outline of the steps: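 Male ddY mice (6 W, 30–35 g) were given [125I]5 (ca. 33.3 kBq, 0.1 mL) iv via tail vein. Blocker (2 mg/kg in 30% DMSO/saline) was given iv 15 min before the tracer. Mice were killed 30 or 60 min after injection and the brain regions were dissected and weighed. Gamma counting gave % dose/g, compared with control; n = 5–6.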

Data set [3] concerns the target T1, Sodium- and chloride-dependent glycine transporter 1 (Rattus norvegicus). Put plainly: Binding affinity to GlyT1 in rat brain striatum at 0.03 to 0.04 nM preincubated for 20 mins in binding buffer before compound addition measured after 30 mins by autoradiography in presence of GlyT1 inhibitor N-Me-SSR504734 relative to control. The data set is classed as tissue-based. The conditions noted are these: tested as the 125I-labelled form.

The target is the same in data set [4]. Briefly: Binding affinity to GlyT1 in rat brain midbrain at 0.03 to 0.04 nM preincubated for 20 mins in binding buffer before compound addition measured after 30 mins by autoradiography in presence of 0.01 mM GlyT1 inhibitor HPCP relative to control. The data set is classed as tissue-based. The conditions noted are these: tested as the 125I-labelled form. An outline of the steps: as §1

Data set [5] has the same target. Put plainly: Binding affinity to GlyT1 in rat brain striatum at 0.03 to 0.04 nM preincubated for 20 mins in binding buffer before compound addition measured after 30 mins by autoradiography in presence of 0.01 mM GlyT1 inhibitor HPCP relative to control. The data set is classed as tissue-based. The following applies: tested as the 125I-labelled form.
Data set [6] relates to Mus musculus. Put plainly: In vivo binding affinity to GlyT1 in ddY mouse brain cortex at 33.3 kBq, iv after 30 mins in presence of SSR504734 2 mg/kg, iv administered 15 mins prior to compound administration relative to control. The class given is functional, organism-based. The following applies: tested as the 125I-labelled form. On the set-up: dose 2 mg/kg. An outline of the steps:
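Blocking study in male ddY mice (6 weeks, 30–35 g). The blocker (2 mg/kg in 30% DMSO/saline) was injected i.v. 15 min before about 33.3 kBq [125I]tracer i.v.; mice were killed at 30 or 60 min. Brains were divided into cortex, corpus callosum, hippocampus, thalamus, midbrain, medulla and cerebellum, weighed and gamma-counted as % dose/g. Values are mean ± SD, n = 5–6, compared to control by Kruskal–Wallis with Dunn's post-test.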

The subject of data set [7] is Mus musculus. Briefly: In vivo binding affinity to GlyT1 in ddY mouse brain thalamus at 200 kBq, iv after 60 mins by autoradiography relative to control. The class given is functional, organism-based. The following applies: tested as the 125I-labelled form.
The test system of data set [8] is Blood. Briefly: Drug uptake in ddY mouse blood at 11.1 kBq, iv after 180 min by gamma counting. The data set is classed as ADME, organism-based. The following applies: in vivo, 3 h. The method, boiled down: (§2)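 Male ddY mice (6 weeks, 30–35 g) received about 11.1 kBq [125I]tracer in 0.1 mL i.v. via tail vein. Killed at set times, organs dissected and weighed, radioactivity gamma counted. Reported as % injected dose/g tissue, mean ± SD, n = 5–6.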

The test system of data set [9] is Liver. Briefly: Drug uptake in ddY mouse liver at 11.1 kBq, iv after 60 min by gamma counting. The class given is ADME, organism-based. The following applies: in vivo, 1 h. An outline of the steps:
(§3)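 Male ddY mice (6 weeks, 30–35 g) were given about 11.1 kBq of [125I]tracer in 0.1 mL i.v. via the tail vein. At each time point the animals were killed and organs dissected, weighed and gamma-counted. Uptake is expressed as % injected dose per gram of tissue, mean ± SD, n = 5–6.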

Data set [10] has as its system Stomach. Put plainly: Drug uptake in ddY mouse stomach at 11.1 kBq, iv after 180 min by gamma counting. The data set is classed as ADME, organism-based. The following applies: in vivo, 3 h. The method, boiled down:
as §3

The subject of data set [11] is Mus musculus. Put plainly: In vivo binding affinity to GlyT1 in ddY mouse brain thalamus at 33.3 kBq, iv after 60 mins in presence of N-Me-SSR504734 2 mg/kg, iv administered 15 mins prior to compound administration relative to control. The class given is functional.
Data set [12] deals with Kidney. Put plainly: Drug uptake in ddY mouse kidney at 11.1 kBq, iv after 60 min by gamma counting. The data set is classed as ADME, organism-based. The conditions noted are these: in vivo, 1 h. The method, boiled down: as §3
The test system of data set [13] is Heart. Put plainly: Drug uptake in ddY mouse heart at 11.1 kBq, iv after 180 min by gamma counting. The class given is ADME, organism-based. The following applies: in vivo, 3 h. The method, boiled down:
as §2

In data set [14] the test system is Kidney. Briefly: Drug uptake in ddY mouse kidney at 11.1 kBq, iv after 0.5 min by gamma counting. The data set is classed as ADME, organism-based. The conditions noted are these: in vivo. An outline of the steps:
as §2

Data set [15] is described as follows: Metabolic stability in ddY mouse brain assessed as compound remaining at 185 kBq after 60 mins by radio-TLC. The data set is classed as ADME, tissue-based. The conditions noted are these: read-out: Stability.
The subject of data set [16] is Brain. Briefly: Drug uptake in ddY mouse brain at 11.1 kBq, iv after 0.5 min by gamma counting. The following applies: in vivo. The data set is classed as ADME, organism-based. The method, boiled down:
as §2

Data set [17] has as its system Lung. Put plainly: Drug uptake in ddY mouse lung at 11.1 kBq, iv after 30 min by gamma counting. The class given is ADME, organism-based. The conditions noted are these: in vivo, 0.5 h. The method, boiled down:
as §3

Data set [18] relates to Heart. Briefly: Drug uptake in ddY mouse heart at 11.1 kBq, iv after 0.5 min by gamma counting. The following applies: in vivo. The data set is classed as ADME, organism-based. An outline of the steps: as §2
For data set [19], the system named is Mus musculus. Briefly: In vivo binding affinity to GlyT1 in ddY mouse brain midbrain at 33.3 kBq, iv after 60 mins in presence of nonradioactive compound 2 mg/kg, iv administered 15 mins prior to compound administration relative to control. The data set is classed as functional.
For data set [20], the system named is Stomach. Put plainly: Drug uptake in ddY mouse stomach at 11.1 kBq, iv after 0.5 min by gamma counting. The class given is ADME, organism-based. The conditions noted are these: in vivo. An outline of the steps:
as §3

Active and inactive are the calls of the source. The calls are words filed in the database; no cut-off is given here.

For the compound `CN1CCCC[C@H]1[C@@H](NC(=O)c1cccc(C(F)(F)F)c1I)c1ccccc1`, the Activity in data set [1] is 43.1%; in [3], 32.2%; in [4], 19.7%; in data set [5], 31.8%. Also, the outcome in data set [2] and in [6] was inactive. In addition, the outcome in data set [7] was Active.

For `CN1CCCC[C@H]1[C@@H](NC(=O)c1cccc(C(F)(F)F)c1[125I])c1ccccc1`, the Drug uptake in data set [8] was 0.85 % ID/g; in [9], 16.04 % ID/g; in data set [10] it was 12.73 % ID/g; in data set [12] it was 8.27 % ID/g; in data set [13], 1.79 % ID/g; in data set [14], 4.05 % ID/g. The Drug uptake was found to be 0.51 % ID/g in [16], 17.07 % ID/g in data set [17], 8.19 % ID/g in data set [18] and 0.83 % ID/g in data set [20]. Besides, the Activity came out at 56% in [11] and 51% in [19]. Besides, the remaining at 1 h in data set [15] came to 89%.
